Measurements as given in PubChem BioAssay.
Calls of active or inactive are those of the source.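 How the source made its calls, unless noted: active means fluorescence slope after compound addition differing from the mean of all screened samples at 99.7% confidence, in either direction; inactive means the rest.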

How the values were obtained:
[1] = inhibitors of TNFa-induced NFkB p65 translocation, primary screen, imaging, HUVEC, MLSMR starter and 10KST1 sets (AID 438;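 active means inhibition above 20% together with a positive visual image hit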;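 further: compound added about 3h40 before a 20 min TNFalpha stimulation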;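 on inhibition: signal is the nuclear over cytoplasmic p65 intensity ratio per well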); details: HUVEC TNFa-induced p65 nuclear translocation; cell count: measured here: nuclei count (cytotoxicity indicator), at 2.08 µM; inhibition: at 2 µM, stronger effect = higher value, 0% TNFa-plus-vehicle, 100% no-TNFa wells
[2] = endothelial E-selectin expression blockers – imaging, HUVEC, immunofluorescence, MLSMR starter and 10KST1 sets, primary screen (AID 487;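 active means visually confirmed hit in the image check and inhibition above 20%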;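 on inhibition: signal is fraction of cell area covered by stained E-selectin grains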;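 on nuclei count: 100% = median nuclei count of all wells on the same plate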); details: HUVEC TNFalpha-induced E-selectin immunofluorescence imaging, at 2 µM; inhibition: stronger effect = higher value; nuclei count: measured here: cell number, toxicity
[3] = Primary imaging screen for DUSP6 inhibitors that restore phospho-Erk in transfected HeLa cells, chemical complementation (AID 609;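 active means compounds giving at least 50% inhibition in the cell-based MKP-3 phosphatase rescue imaging test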;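 on inhibition: phospho-Erk level distribution per well compared with pooled transfected vehicle control wells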); details: HeLa MKP-3 transfected, phospho-Erk imaging KS statistic, at 10 µM, cells stimulated with TPA for 15 min
[4] = biological target: Dual specificity protein phosphatase 6 (Homo sapiens) (UniProt Q16828); test: as above; details: HeLa MKP-3 transfected, phospho-Erk imaging KS statistic; at 10 µM; stronger effect = higher value; cells stimulated with TPA for 15 min
Dual specificity protein phosphatase 6 (Homo sapiens), sequence (Q16828 whole entry, looked up): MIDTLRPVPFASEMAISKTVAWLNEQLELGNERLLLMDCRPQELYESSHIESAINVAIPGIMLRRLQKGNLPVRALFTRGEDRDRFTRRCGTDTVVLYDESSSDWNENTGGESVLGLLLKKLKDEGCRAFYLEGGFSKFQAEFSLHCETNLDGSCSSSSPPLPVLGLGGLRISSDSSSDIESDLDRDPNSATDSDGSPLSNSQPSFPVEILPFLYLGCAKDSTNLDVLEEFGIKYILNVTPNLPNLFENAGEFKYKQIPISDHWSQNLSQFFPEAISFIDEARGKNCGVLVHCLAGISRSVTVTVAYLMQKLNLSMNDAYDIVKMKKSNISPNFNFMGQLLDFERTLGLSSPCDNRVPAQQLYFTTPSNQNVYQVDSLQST

[5] = biological target: Voltage-gated potassium channel subunit beta-2 (Rattus norvegicus) (UniProt P62483); test: inhibitors of rat Kvbeta2 reductase activity – biochemical, NADPH fluorescence, primary screen (AID 622;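 active means fluorescence slope higher than the sample average by over 3 SD, cut at about -0.22 in these data, passing the limit was not always enough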;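 further: slope of raw intensity against log time taken from 70 to 1610 s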); details: recombinant KvBeta, 4-cyanobenzaldehyde reduction, at 10 µM, stronger effect = higher value
Voltage-gated potassium channel subunit beta-2 (Rattus norvegicus), sequence (P62483 whole entry, looked up): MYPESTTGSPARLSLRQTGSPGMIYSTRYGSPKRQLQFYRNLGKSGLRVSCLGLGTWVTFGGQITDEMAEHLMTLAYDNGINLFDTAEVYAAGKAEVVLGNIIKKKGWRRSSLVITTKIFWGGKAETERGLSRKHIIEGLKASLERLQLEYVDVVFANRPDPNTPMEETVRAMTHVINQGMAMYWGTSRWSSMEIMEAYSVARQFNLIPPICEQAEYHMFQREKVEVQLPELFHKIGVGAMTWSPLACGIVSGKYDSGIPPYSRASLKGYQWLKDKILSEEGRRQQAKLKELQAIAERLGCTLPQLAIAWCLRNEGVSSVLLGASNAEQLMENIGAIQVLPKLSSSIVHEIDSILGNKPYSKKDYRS

[6] = biological target: Voltage-gated potassium channel subunit beta-2 (Rattus norvegicus) (UniProt P62483); test: enhancers of rat Kvbeta2 NADPH turnover – biochemical, NADPH fluorescence, primary screen (AID 623;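 active means NADPH fluorescence slope more negative than the mean of all samples by about 3 SD, 99.7% confidence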;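 further: fluorescence intensity change per second fitted from 20 to 320 s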); details: Recombinant KvBeta, NADPH fluorescence decrease slope, 10 min; at 10 µM; stronger effect = lower value
[7] = biological target: Alpha-2C adrenergic receptor (Homo sapiens) (UniProt P18825); test: compounds altering alpha2C-coupled GIRK flux – cell-based, HEK293 alpha2C/GIRK1/2, thallium flux, primary screen (AID 624); details: thallium flux BTC fluorescence, at 10 µM, actives lie on both sides;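 further: slope of fluorescence ratio to pre-addition baseline per second over 15 to 24 s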
Alpha-2C adrenergic receptor (Homo sapiens), sequence (P18825 whole entry, looked up): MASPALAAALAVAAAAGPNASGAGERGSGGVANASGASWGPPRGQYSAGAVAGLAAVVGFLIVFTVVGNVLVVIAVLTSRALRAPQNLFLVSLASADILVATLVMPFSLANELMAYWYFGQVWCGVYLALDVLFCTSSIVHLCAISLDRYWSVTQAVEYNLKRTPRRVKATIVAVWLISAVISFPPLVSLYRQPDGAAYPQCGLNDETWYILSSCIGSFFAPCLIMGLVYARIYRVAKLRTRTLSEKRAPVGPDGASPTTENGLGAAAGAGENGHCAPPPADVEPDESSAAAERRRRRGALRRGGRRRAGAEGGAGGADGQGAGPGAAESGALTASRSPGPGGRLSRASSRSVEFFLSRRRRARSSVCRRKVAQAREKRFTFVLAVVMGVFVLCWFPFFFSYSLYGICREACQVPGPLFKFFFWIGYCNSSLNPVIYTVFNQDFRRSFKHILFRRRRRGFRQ

[8] = inhibitors of larval lipid processing in zebrafish, primary screen, whole organism, PED6 fluorescence, gall bladder and intestine (AID 686;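 active means a full or partial loss of lipid-probe fluorescence in the fish gall bladder, intestine or both, judged by eye; inactive means no fluorescence loss, or compound toxic to the fish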;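 further: larvae 5 to 7 days old with five fish per well; signal comes from phospholipase A2 cleavage of quenched PED6 carried via bile; overnight exposure to compound and PED6 before scoring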); details: Zebrafish larvae PED6 lipid processing, fluorescence scoring; screened at 20 µM (by protocol)
Procedure, shortened: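 Doses: 20 µM single dose. Test system: live zebrafish larvae aged 5-7 days, whole organism. Quantity: five larvae per well. Measured by: By-eye fluorescence microscopy. Reagent: ingested quenched lipid PED6 at 100 nM. Read-out: visual per-well fluorescence inhibition score. Times: overnight exposure of larvae to compound plus PED6.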

[9] = loss of swimming-algae plug formation – whole organism, Chlamydomonas reinhardtii, WT vs cilia-less mutant, absorbance, 96-well, primary screen (AID 463189;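 active means inhibition at or above 50% relative to wild type and mutant plate controls; inactive means inhibition below 50%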;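 further: 0% = wild type cc124 cells in DMSO and 100% = ciliumless bld1 mutant cells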); details: Chlamydomonas reinhardtii gravitaxis, OD600 absorbance, 2 days; at 10 µM; stronger effect = higher value
[10] = measured here: cell density z-score
[11] = measured here: nuclear c-Myc green intensity z-score
[12] = measured here: nuclear pErk red intensity z-score, stronger effect = higher value

Structure (SMILES) | cell count [1] | inhibition [1] | inhibition [2] | nuclei count [2] | z-score [3, 10] | z-score [3, 11] | z-score [3, 12] | inhibition [4] | fluorescence slope [5] | NADPH fluorescence slope [6] | slope [7] | outcome [8] | inhibition [9]
COc1ccc(Oc2nc3c(c(=O)n(C)c(=O)n3C)n2Cc2cccc(OC)c2)cc1 | 468 | -1.9% (inactive) | -260% (inactive) | 162% | 1.97 | -0.65 | -2.21 | 26% (inactive) | -0.295 (inactive) | -1.2e-05 (inactive) | 0.00507 (inactive) | inactive | 31.4% (inactive)
O=C(CC(c1ccccc1)c1ccco1)N1CCOCC1 (stereo unspecified) | 294 | -28.3% (inactive) | -96.2% (inactive) | 84.1% | -0.599 | 0.143 | -0.229 | 14% (inactive) | -0.429 (inactive) | -4.9e-05 (inactive) | 0.00649 (inactive) | inactive | -5.11% (inactive)
N=c1c2c(-c3ccccc3)c(-c3ccccc3)n(Cc3ccccc3)c2ncn1CCCn1ccnc1 | 551 | -6.7% (inactive) | 17.5% (inactive) | 142% | -0.862 | 0.115 | -0.203 | -1.75% (inactive) | -0.292 (inactive) | 9.2e-06 (inactive) | 0.00345 (inactive) | inactive | 118% (active)
Cn1c(SCC(=O)N2CCOCC2)nnc1-c1ccc(Cl)cc1Cl | 359 | -9.4% (inactive) | -17.3% (inactive) | 101% | 0.947 | -0.186 | -0.938 | 1.75% (inactive) | -0.453 (inactive) | 1.1e-05 (inactive) | 0.00668 (inactive) | inactive | -14.7% (inactive)
Cc1ccc(SCc2c(C#N)c3ccccc3n2C)cc1 | 288 | -2.4% (inactive) | -79.2% (inactive) | 129% | -1.74 | 2.02 | 0.448 | 12.3% (inactive) | -0.445 (inactive) | -0.000146 (inactive) | 0.00992 (active) | inactive | 16.9% (inactive)
CCOc1ccc(-c2nnc3sc(COc4ccccc4)nn23)cc1 | 502 | -11.7% (inactive) | -288% (inactive) | 155% | -0.358 | -0.85 | 1.78 | -15% (inactive) | -0.405 (inactive) | -0.000151 (inactive) | 0.00528 (inactive) | inactive | 53.8% (active)
CCc1ccc2c(c1)C(C)=CC(C)(C)N2 | 622 | -14.1% (inactive) | -3.3% (inactive) | 176% | -1.35 | -0.276 | 0.835 | -13.3% (inactive) | -0.431 (inactive) | -6.9e-05 (inactive) | 0.00542 (inactive) | inactive | 5.82% (inactive)
COc1cccc(OCCN2CCN(c3ncnc4c3cnn4-c3ccccc3)CC2)c1 | 555 | -23.4% (inactive) | -98.5% (inactive) | 166% | 0.225 | -1.36 | 0.0914 | -11.5% (inactive) | -0.519 (inactive) | -3.9e-05 (inactive) | 0.00443 (inactive) | inactive | 48.3% (inactive)
CC(C)N1CC=C2C(C#N)=C(N)C(C#N)(C#N)C(c3ccccc3)C2C1 (stereo unspecified) | 535 | -3.2% (inactive) | -126% (inactive) | 218% | 0.674 | 3.57 | 1.58 | 68.6% (inactive) | -0.366 (inactive) | -2.3e-05 (inactive) | 0.000192 (inactive) | inactive | 11.1% (inactive)
N#CCSc1nc2c(cc1C#N)CCCCCC2 | 603 | -18.1% (inactive) | 46.1% (inactive) | 147% | 0.833 | -0.157 | -0.809 | 2.92% (inactive) | -0.354 (inactive) | -8.7e-06 (inactive) | 0.0055 (inactive) | inactive | 19.7% (inactive)
c1ccc(N2CCN(c3nc(NCc4ccco4)c4ccccc4n3)CC2)cc1 | 579 | 0.1% (inactive) | -25.4% (inactive) | 219% | 0.527 | -0.848 | 2.43 | -4.7% (inactive) | -0.35 (inactive) | -2.5e-05 (inactive) | 0.00337 (inactive) | inactive | 35.9% (inactive)
O=CN1CCN(C(=O)CN2C(=O)c3ccccc3C2=O)CC1 | 359 | -7.2% (inactive) | -43.3% (inactive) | 161% | 0.687 | -0.0272 | -1.29 | 11.4% (inactive) | -0.452 (inactive) | -0.000158 (inactive) | 0.00499 (inactive) | inactive | 15.5% (inactive)
CC(=O)c1cc(C#N)c(SCc2ccncc2)nc1C | 591 | -18.5% (inactive) | 40% (inactive) | 122% | 1.87 | -0.619 | 1.67 | -2.29% (inactive) | -0.548 (inactive) | -8.8e-06 (inactive) | 0.00573 (inactive) | inactive | -20.5% (inactive)
CCOC(=O)c1c(C(C#N)C#N)cc(C)nc1C | 521 | -5.3% (inactive) | -83.6% (inactive) | 129% | 0.584 | -0.43 | 0.768 | -2.07% (inactive) | -0.509 (inactive) | -8e-05 (inactive) | 0.00491 (inactive) | inactive | 9.41% (inactive)
C=CCn1c(=S)[nH]c2ccccc2c1=O | 649 | 1.8% (inactive) | -30.6% (inactive) | 130% | -0.515 | 0.859 | 0.00467 | 5.57% (inactive) | -0.46 (inactive) | -0.000371 (inactive) | 0.00865 (inactive) | inactive | -14.1% (inactive)
Nc1ccc(Cl)cc1/C(=N/O)c1ccccc1 | 337 | -13.8% (inactive) | -23% (inactive) | 65.2% | 0.198 | 0.536 | -0.0149 | 1.75% (inactive) | -0.451 (inactive) | 9e-06 (inactive) | 0.00461 (inactive) | inactive | 16.2% (inactive)
COc1ccc2[nH]c(C)c(C(=O)CN3CC(C)OC(C)C3)c2c1 (stereo unspecified) | 551 | -0.3% (inactive) | -1% (inactive) | 143% | -0.788 | 1.62 | -0.00446 | 3.5% (inactive) | -0.194 (inactive) | 2.2e-05 (inactive) | 0.00534 (inactive) | inactive | 7.59% (inactive)
CCOc1cccc(-c2nn3c(-c4ccccn4)nnc3s2)c1 | 649 | -3.2% (inactive) | -78% (inactive) | 150% | 0.204 | -0.822 | 0.934 | -9.66% (inactive) | -0.427 (inactive) | -4.9e-05 (inactive) | 0.00726 (inactive) | inactive | 23.8% (inactive)
Cc1cccc(C)c1OCC(O)CNS(=O)(=O)c1ccccc1C(=O)N1CCOCC1 (stereo unspecified) | 458 | 1.5% (inactive) | -196% (inactive) | 172% | -0.426 | 0.519 | 1.28 | 2.71% (inactive) | -0.387 (inactive) | -1.1e-05 (inactive) | 0.00603 (inactive) | inactive | -5.56% (inactive)
COc1ccc(OCC(=O)N2CCN(C(=O)c3cccc4ccccc34)CC2)cc1 | 413 | -2.6% (inactive) | -293% (inactive) | 133% | -0.479 | 0.976 | -0.768 | 3.66% (inactive) | -0.448 (inactive) | -1.4e-05 (inactive) | 0.00599 (inactive) | inactive | 0.794% (inactive)
C=CCc1c(C)nc(SCCC)[nH]c1=O | 540 | -10.1% (inactive) | -102% (inactive) | 135% | 0.611 | -0.0505 | -0.577 | 7.93% (inactive) | -0.486 (inactive) | -1.9e-05 (inactive) | 0.0077 (inactive) | inactive | 18.7% (inactive)
CC1(C)Cc2c(C#N)c(NCCN3CCOCC3)nc(-c3ccco3)c2CO1 | 579 | -8.4% (inactive) | -62.4% (inactive) | 149% | 0.114 | 1.74 | -1.62 | 26.5% (inactive) | -0.295 (inactive) | -3e-06 (inactive) | 0.00581 (inactive) | inactive | 34% (inactive)
Cc1nc2n[nH]c(N)c2c2c1COC(C)(C)C2 | 674 | -22.2% (inactive) | -454% (inactive) | 178% | 0.565 | -1.79 | -0.0762 | 5.57% (inactive) | -0.516 (inactive) | -0.000106 (inactive) | 0.00411 (inactive) | inactive | 3.25% (inactive)
COc1ccccc1N1CCN(C2CCN(C(=O)c3cccs3)CC2)CC1 | 390 | -7.8% (inactive) | -197% (inactive) | 173% | -0.252 | 0.0653 | 1.15 | -5.89% (inactive) | -0.397 (inactive) | -3e-05 (inactive) | 0.00342 (inactive) | inactive | 22.3% (inactive)
COc1cccc2c(=O)c(SC(F)(F)C(F)C(F)(F)F)c(C)[nH]c12 (stereo unspecified) | 311 | -0.8% (inactive) | -14.2% (inactive) | 105% | 0.112 | 2.52 | -0.995 | -2.91% (inactive) | -0.393 (inactive) | -3e-05 (inactive) | 0.00581 (inactive) | inactive | -12.2% (inactive)
CC(=O)c1ccc(O)c(CO)c1 | 639 | -20.9% (inactive) | -32.3% (inactive) | 101% | -0.0166 | 0.525 | -0.493 | 4.37% (inactive) | -0.463 (inactive) | -1.1e-05 (inactive) | 0.00706 (inactive) | inactive | -12.4% (inactive)
CC(=NC1CCCC1)c1c(C)[nH]n(-c2nc3ccccc3s2)c1=O | 573 | 3.4% (inactive) | 54.6% (inactive) | 142% | 0.859 | 0.776 | -1.4 | -1.12% (inactive) | -0.469 (inactive) | -0.000261 (inactive) | 0.00463 (inactive) | inactive | 6.63% (inactive)
